Screens as filed in PubChem.
CYP2C9 inh: blockers of cytochrome P450 2C9 activity – biochemical, luminescence, ADME assay, primary screen | P11712 | CYP2C9 Supersomes, luciferin-H conversion | inhibition, % at 5 µM | 96,000 tested, 20% active | AID 777, 2007;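 active = blocking of liver enzyme CYP2C9 beyond about 50% at 5 µM, limit read from the data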
Target sequence (P11712 whole entry, looked up): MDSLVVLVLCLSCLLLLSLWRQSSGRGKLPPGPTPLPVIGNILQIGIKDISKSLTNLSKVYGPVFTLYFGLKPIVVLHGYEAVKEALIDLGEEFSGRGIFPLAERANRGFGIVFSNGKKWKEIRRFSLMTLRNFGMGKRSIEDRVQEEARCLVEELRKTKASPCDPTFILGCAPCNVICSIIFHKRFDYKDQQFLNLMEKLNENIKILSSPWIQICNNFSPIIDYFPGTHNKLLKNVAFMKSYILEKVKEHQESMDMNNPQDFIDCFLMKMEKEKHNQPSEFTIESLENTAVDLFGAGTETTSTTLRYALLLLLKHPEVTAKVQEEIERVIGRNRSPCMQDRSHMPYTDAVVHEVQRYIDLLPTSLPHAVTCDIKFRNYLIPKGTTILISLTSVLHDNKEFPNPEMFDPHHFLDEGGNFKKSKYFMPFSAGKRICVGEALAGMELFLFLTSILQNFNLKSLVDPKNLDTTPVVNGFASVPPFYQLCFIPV
CYP2C19 inhib: blockers of cytochrome P450 2C19 activity – biochemical, luminescence, ADME assay, primary screen | CYP2C19 Supersomes, luciferin-H EGE luminescence, 30 min | inhibition, % at 5 µM | 96,000 tested, 21% active;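 active = CYP2C19 inhibition above a set limit at 5 µM in the primary screen, cut at about 50% in these data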;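 also: plate controls were negative control wells for no effect and 2.5 mM tranylcypromine positive control for full effect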
E coli WT exp: growth inhibitors of wild-type E. coli, primary screen, strain BW25113, expanded library, OD600 | OD600 absorbance | growth inhibition, % at 100 µM | 98,000 tested, 0.15% active | AID 710, 2007;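 active = growth inhibition above about 50% at one test dose, limit read from the data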;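 also: growth measured after 20 h incubation at 37 °C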
CYP2C9 activ: human CYP2C9 activators, primary screen, biochemical, luminescence. activation factor at 5 µM. AID 1024, 2008. Cytochrome P450 2C9 (Homo sapiens), P11712. 96,000 tested, 1.4% active. recombinant CYP2C9, luciferin-H conversion; active compounds read high; factor 1 = untreated enzyme, 0 = blocked;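 active = activation factor of 2 or more for CYP2C9 at a 5 µM dose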;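 also: 0 = sulfaphenazole-blocked wells and 1 = vehicle-only wells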
CYP2C19 act: human CYP2C19 activators, primary screen, biochemical, luminescence; Cytochrome P450 2C19 (Homo sapiens), P33261; 96,000 tested, under 10 active; activation factor at 5 µM; recombinant CYP2C19, luciferin-H EGE luminescence; active compounds read high; 0 = fully inhibited enzyme, 1 = untreated enzyme; AID 1025, 2008;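 active = activation factor of at least 2 at 5 µM in the primary screen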;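 also: 0 = wells with 2.5 mM tranylcypromine and 1 = vehicle-only wells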
tolC growth inh: growth inhibitors of E. coli tolC mutant, primary screen, strain BW25113 ΔtolC::kan, 384-well; OD615; growth inhibition, % at 10 µM (by protocol); 65,000 tested, 2.2% active; AID 573, 2007;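 active = growth inhibition at or above a cutoff equal to the mean over every tested compound plus 3 SD, cut at about 60% in these data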;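 also: growth measured after 20 h incubation at 37 °C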
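Assay system: tolC-deleted E. coli BW25113. Medium: kanamycin-containing LB broth (50 µg/mL). Dosing: 10 µM final, single dose. Timing: bacterial growth with compound for 20 h at 37 °C. Detection: A615 absorbance measurement. Read-out basis: growth inhibition in percent.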
* = called active by the depositor; · = not tested or not shown. The list is not random: actives were taken first. Their share in the collection is about 29%.

SMILES	CYP2C9 inh	CYP2C19 inhib	E coli WT exp	CYP2C9 activ	CYP2C19 act	tolC growth inh
Cc1sc2ncnc(NCC(c3ccco3)N(C)C)c2c1C (stereo unspecified)	·	·	-3	·	·	-4
Cc1ccc(N2C(N)=C(C#N)C(c3ccsc3)C3=C2CC(C)(C)CC3=O)cc1 (stereo unspecified)	83*	43	2	0.2	0.6	·
CC(OC(=O)c1cc2sccc2n1C)C(=O)NCCc1ccccc1 (stereo unspecified)	83*	52*	-4	0.2	0.5	14
CCNC(=S)NNC(=O)c1cc(CC(C)C)nc2ccccc12	64*	10	3	0.4	0.9	·
O=C1CC(c2ccco2)Cc2nc(N3CCN(Cc4ccc5c(c4)OCO5)CC3)ncc21 (stereo unspecified)	27	20	-13	0.7	0.8	32
CCOC(=O)c1nc(N2CCN(C(=O)OCC)CC2)c2c3c(sc2n1)CCCC3	60*	62*	4	0.4	0.4	44
Cc1ccccc1OCC(=O)Nc1ccc2c(c1)OCO2	30	66*	-9	0.7	0.3	0
CN(C)/N=C/C=C1\CC/C(=C\c2ccc(Br)cc2)C1=O	-11	54*	-4	1.1	0.5	·
Cc1ccccc1NC(=O)Cn1nc(C(F)(F)F)cc1C1CC1	-8	72*	7	1.1	0.3	·
COc1ccc(NC(=O)C2=C(C)C(=O)OC23CCC(C)CC3)cc1Cl (stereo unspecified)	22	32	-15	0.8	0.7	·
CCc1cccc(NC(=O)c2ccc(Br)o2)c1	18	70*	17	0.8	0.3	26
CCOc1cccc(C2C(C#N)=C(N)Oc3cc(C)oc(=O)c32)c1OCC (stereo unspecified)	90*	21	-12	0.1	0.8	23
CCOC(=O)C1=NN(C(=O)Nc2ccc(OC)cc2)C2C(=O)N(c3cccc(C(F)(F)F)c3)C(=O)C12 (stereo unspecified)	-6	6	-4	1.1	0.9	·
O=[N+]([O-])c1ccc2nc(-c3ccccc3)n(OCc3ccc(Cl)cc3)c2c1	18	13	-7	0.8	0.9	·
COC(=O)CCC(NC(=O)c1cc(-c2ccc3c(c2)OCCO3)oc1C)C(=O)OC (stereo unspecified)	40	52*	2	0.6	0.5	-3
COc1ccc(-c2nnc(SCC(=O)NCc3cccs3)n2C(C)C)cc1	54*	66*	9	0.5	0.3	·
Cc1nn(C)c(Oc2ccc(Cl)cc2)c1C(=O)O	17	-3	-2	0.8	1	·
COc1ccc2ccccc2c1C1CC(=O)N2CN(C3CCCCC3)CSC2=C1C#N (stereo unspecified)	90*	55*	4	0.1	0.4	-3
O=C(CN1C(=O)NC2(CCCC2)C1=O)Nc1ccccc1F	-126	15	4	2.3*	0.8	·
CCOc1ccc(OCC)c(NC(=O)c2ccc(CNc3c(N4CCOCC4)c(=O)c3=O)cc2)c1	26	21	-10	0.7	0.8	-12
Cc1ccc(NS(=O)(=O)c2ccc(C)c(C(=O)N3CCN(C)CC3)c2)cc1	1	14	-8	1	0.9	-15
Cc1cc(C)c2c(N)c(C(=O)NCC3CCCCC3)sc2n1	26	6	2	0.7	0.9	·
Cc1ccc2c(c1)-c1c(cnn1CC(=O)Nc1ccccc1N1CCN(C)CC1)CO2	26	-2	6	0.7	1	-8
O=C1Nc2ccccc2C1=Nc1ccc(-c2nnc3n2CCCCC3)cc1	-16	-5	9	1.2	1	-11
COc1ccc2nnc(-c3ccccc3)n2n1	-5	4	3	1.1	1	0
SMILES	CYP2C9 inh	CYP2C19 inhib	E coli WT exp	CYP2C9 activ	CYP2C19 act	tolC growth inh
COc1ccccc1NC(=O)CN1CCN(C2c3ccccc3-c3ccccc32)CC1	96*	81*	-13	0	0.2	34
CCOc1ccc(OCc2ccc(C(=O)Nc3ccc(Cl)cn3)o2)cc1	45	6	-4	0.5	0.9	2
COc1ccccc1NC(=O)C1C2C=CC3(CN(Cc4cccnc4)C(=O)C13)O2 (stereo unspecified)	20	14	4	0.8	0.9	-11
CCOC(=O)C1(S(=O)(=O)c2ccccc2)CCN(Cc2ccc(Cl)cc2)CC1	30	46	-13	0.7	0.5	·
O=C(c1sc2ccccc2c1Cl)N(Cc1ccco1)C1CCS(=O)(=O)C1 (stereo unspecified)	70*	71*	-2	0.3	0.3	9
CSCC[C@H](Nc1ncnc2sc(C)c(C)c12)C(=O)O	83*	-7	-5	0.2	1.1	·
Cc1nc(=O)c(-c2ccccc2)c(C)n1-c1ccccc1O	10	17	·	0.9	0.8	·
Cc1ccc(C)c(NC(=O)Cn2nc(C(F)(F)F)cc2C2CC2)c1	-16	49	-20	1.2	0.5	·
Cc1ccc(CCNS(=O)(=O)c2cnc[nH]2)cc1	98*	73*	7	0	0.3	-13
CSc1nc(Oc2ccc(C)cc2)cc(C(F)(F)F)n1	0	-6	-4	1	1.1	·
COc1ccccc1-n1cnnc1SCC(=O)Nc1ncc(Cl)cc1Cl	-7	27	-3	1.1	0.7	-4
CC(C)CC(=O)Nc1ccc(N2CCOCC2)cc1	-6	7	3	1.1	0.9	·
CCn1c(SCC(=O)N2CCCC2)nc2ccccc2c1=O	31	5	-4	0.7	1	-7
CCCCOCP(=O)(CC)COCCCC	3	32	7	1	0.7	·
CC(=O)CC1(O)C(=O)N(CN2CCN(c3ccccc3)CC2)c2ccccc21 (stereo unspecified)	-6	13	0	1.1	0.9	-4
Cc1c(N=C/C=C2\N(C)c3ccccc3C2(C)C)c(=O)n(-c2ccccc2)n1C	-10	74*	-7	1.1	0.3	-16
CC(C)CC1CC(=O)OC1(C)C(=O)CSc1nc2ccccc2s1 (stereo unspecified)	26	22	4	0.7	0.8	·
CCn1c(CCC(=O)Nc2cc(F)ccc2C)nc2cc(S(=O)(=O)N(C)C)ccc21	80*	16	-9	0.2	0.8	16
COc1ccc(-c2noc(CSc3nc(-c4ccccc4)cc(=O)[nH]3)n2)cc1OC	60*	44	-4	0.4	0.6	0
CCOC(=O)c1ccc2nc3c(cc2c1)CCS3	47	4	-2	0.5	1	-2
Cc1ncc([N+](=O)[O-])n1CCOC(=O)c1ccc(Cl)cc1Cl	22	51*	2	0.8	0.5	·
CCOC(=O)/C=C1\SCC(=O)N1CC(=O)NC(C)C	-6	25	-2	1.1	0.8	·
